# Results taken from ChEMBL document CHEMBL4028836, “Optimization of M4 positive allosteric modulators (PAMs): The discovery of VU0476406, a non-human primate in vivo tool compound for translational pharmacology” (Bioorg Med Chem Lett, 2017).
# Experiments:
# [1] = molecular target: T1, Muscarinic acetylcholine receptor M4 (Homo sapiens) (UniProt P08173); experiment: Positive allosteric modulation of human M4 receptor expressed in CHO cells coexpressing Gqi5 assessed as increase in acetylcholine-induced calcium mobilization relative to acetylcholine; format: functional, cell-based
# T1 sequence (whole entry): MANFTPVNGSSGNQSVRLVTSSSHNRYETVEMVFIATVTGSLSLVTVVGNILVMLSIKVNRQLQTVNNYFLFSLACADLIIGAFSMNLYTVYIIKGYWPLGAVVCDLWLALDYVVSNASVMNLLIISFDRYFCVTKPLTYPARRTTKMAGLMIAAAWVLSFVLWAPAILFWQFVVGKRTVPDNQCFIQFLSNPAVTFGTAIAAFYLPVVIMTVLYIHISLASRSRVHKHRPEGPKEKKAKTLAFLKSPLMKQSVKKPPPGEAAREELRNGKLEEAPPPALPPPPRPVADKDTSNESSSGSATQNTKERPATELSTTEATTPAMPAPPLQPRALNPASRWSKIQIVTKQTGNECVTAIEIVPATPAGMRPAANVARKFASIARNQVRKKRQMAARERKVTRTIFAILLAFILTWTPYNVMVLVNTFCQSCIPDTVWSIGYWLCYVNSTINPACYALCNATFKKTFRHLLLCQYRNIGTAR
# Method in brief: (§1)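 Calcium mobilization in CHO cells expressing hM4 with Gqi5. Compound added in presence of a fixed EC20 concentration of acetylcholine. Values are means of three independent experiments, each run in triplicate.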
# [2] = molecular target: T2, Muscarinic acetylcholine receptor M4 (Homo sapiens, UniProt P08173); experiment: Positive allosteric modulation of human M4 receptor expressed in CHO cells coexpressing Gqi5 assessed as increase in acetylcholine-induced calcium mobilization; format: functional, cell-based; method in brief: as §1
# T2 sequence (P08173 whole entry): T1 sequence (whole entry)
# [3] = Brain to plasma permeability coefficient, Kp of the compound in cynomolgus monkey at 145 MBq, iv measured at 2 hrs post dose by PET analysis; format: ADME, organism-based, Macaca fascicularis
# Method in brief: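 PET study in one cynomolgus monkey given a single IV dose of [18F]-labelled compound (145 MBq), with roughly 2 hr of data acquisition after dosing. Whole and regional brain distribution of total and calculated unbound compound was determined.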
# [4] = Ratio of unbound brain to plasma concentration in cynomolgus monkey at 145 MBq, iv measured at 2 hrs post dose by PET analysis; format: ADME, organism-based, Macaca fascicularis; settings: read-out: K(p,uu,brain)
# Method in brief: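 Whole and regional brain distribution of total and calculated unbound drug in one cynomolgus monkey. PET after a single IV dose of [18F]-labelled compound (145 MBq), with about 2 h of data acquisition post-dose.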
# [5] = Ratio of unbound CSF to plasma concentration in cynomolgus monkey at 145 MBq, iv measured at 2 hrs post dose by PET analysis; format: ADME, organism-based, Macaca fascicularis
# [6] = test system: MDR1 (P-gp); experiment: Efflux ratio of permeability in MDCK2-MDR1 cells; format: ADME, cell-based, Canis lupus familiaris; settings: dog, MDCK-MDR1
# [7] = Unbound plasma concentration in rat; format: ADME, cell-free
# [8] = Brain to plasma permeability coefficient, Kp of the compound in Sprague-Dawley rat at 0.1 to 0.2 mg/kg, iv measured at 0.25 hrs post dose; format: ADME, organism-based
# Method in brief: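 Sprague-Dawley rats were dosed IV at 0.1–0.2 mg/kg, with brain and plasma sampled at 0.25 hr. Brain:plasma Kp was calculated, with Kp,uu where unbound fractions were available.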
# [9] = molecular target: T3, Cytochrome P450 1A2 (Homo sapiens, UniProt P05177); experiment: Inhibition of CYP1A2 (unknown origin); format: ADME
# T3 sequence (P05177 whole entry): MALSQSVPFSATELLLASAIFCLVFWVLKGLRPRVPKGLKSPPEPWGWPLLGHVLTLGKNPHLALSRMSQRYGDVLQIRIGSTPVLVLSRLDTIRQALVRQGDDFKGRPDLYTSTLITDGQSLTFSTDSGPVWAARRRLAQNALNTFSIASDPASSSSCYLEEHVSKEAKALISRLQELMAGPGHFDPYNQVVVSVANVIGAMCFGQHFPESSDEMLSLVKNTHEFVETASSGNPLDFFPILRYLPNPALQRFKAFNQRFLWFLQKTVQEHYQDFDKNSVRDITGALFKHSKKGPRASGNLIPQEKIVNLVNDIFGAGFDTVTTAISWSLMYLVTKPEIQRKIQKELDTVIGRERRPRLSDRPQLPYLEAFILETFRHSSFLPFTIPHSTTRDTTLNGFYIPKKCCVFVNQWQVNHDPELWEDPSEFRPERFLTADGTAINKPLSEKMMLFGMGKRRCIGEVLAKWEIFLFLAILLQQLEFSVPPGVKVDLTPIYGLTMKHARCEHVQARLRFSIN
# [10] = Unbound brain concentration in rat; format: ADME, tissue-based
# [11] = molecular target: Cytochrome P450 3A4 (Homo sapiens, UniProt P08684); experiment: Inhibition of CYP3A4 (unknown origin); format: ADME
# Cytochrome P450 3A4, sequence (P08684 whole entry): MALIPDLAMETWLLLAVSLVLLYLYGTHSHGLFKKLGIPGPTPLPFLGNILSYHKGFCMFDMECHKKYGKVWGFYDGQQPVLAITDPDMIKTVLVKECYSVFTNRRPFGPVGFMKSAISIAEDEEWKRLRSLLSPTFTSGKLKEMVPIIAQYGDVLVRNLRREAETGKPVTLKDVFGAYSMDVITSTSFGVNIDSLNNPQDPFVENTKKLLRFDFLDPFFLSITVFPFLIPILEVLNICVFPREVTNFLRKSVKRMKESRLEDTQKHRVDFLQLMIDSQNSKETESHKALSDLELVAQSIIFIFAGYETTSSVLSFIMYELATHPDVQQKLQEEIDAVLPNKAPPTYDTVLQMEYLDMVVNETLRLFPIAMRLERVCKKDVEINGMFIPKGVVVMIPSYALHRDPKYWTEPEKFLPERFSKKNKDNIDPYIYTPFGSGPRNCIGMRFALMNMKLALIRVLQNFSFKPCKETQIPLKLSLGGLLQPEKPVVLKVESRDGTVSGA
# [12] = molecular target: Cytochrome P450 2C9 (Homo sapiens, UniProt P11712); experiment: Inhibition of CYP2C9 (unknown origin); format: ADME
# Cytochrome P450 2C9, sequence (P11712 whole entry): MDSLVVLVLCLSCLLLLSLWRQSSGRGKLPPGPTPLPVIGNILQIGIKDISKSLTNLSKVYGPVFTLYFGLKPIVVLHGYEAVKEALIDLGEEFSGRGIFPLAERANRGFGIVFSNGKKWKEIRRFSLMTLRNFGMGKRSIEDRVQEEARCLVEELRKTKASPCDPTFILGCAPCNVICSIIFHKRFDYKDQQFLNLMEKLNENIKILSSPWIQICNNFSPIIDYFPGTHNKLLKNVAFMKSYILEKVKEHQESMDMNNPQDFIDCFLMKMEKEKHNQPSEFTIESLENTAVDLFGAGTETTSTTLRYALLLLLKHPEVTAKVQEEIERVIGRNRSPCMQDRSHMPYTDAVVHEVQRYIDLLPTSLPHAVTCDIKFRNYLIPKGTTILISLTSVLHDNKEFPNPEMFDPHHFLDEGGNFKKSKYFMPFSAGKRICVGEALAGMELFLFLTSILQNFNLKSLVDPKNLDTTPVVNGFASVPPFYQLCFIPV
# [13] = molecular target: Cytochrome P450 2D6 (Homo sapiens, UniProt P10635); experiment: Inhibition of CYP2D6 (unknown origin); format: ADME
# Cytochrome P450 2D6, sequence (P10635 whole entry): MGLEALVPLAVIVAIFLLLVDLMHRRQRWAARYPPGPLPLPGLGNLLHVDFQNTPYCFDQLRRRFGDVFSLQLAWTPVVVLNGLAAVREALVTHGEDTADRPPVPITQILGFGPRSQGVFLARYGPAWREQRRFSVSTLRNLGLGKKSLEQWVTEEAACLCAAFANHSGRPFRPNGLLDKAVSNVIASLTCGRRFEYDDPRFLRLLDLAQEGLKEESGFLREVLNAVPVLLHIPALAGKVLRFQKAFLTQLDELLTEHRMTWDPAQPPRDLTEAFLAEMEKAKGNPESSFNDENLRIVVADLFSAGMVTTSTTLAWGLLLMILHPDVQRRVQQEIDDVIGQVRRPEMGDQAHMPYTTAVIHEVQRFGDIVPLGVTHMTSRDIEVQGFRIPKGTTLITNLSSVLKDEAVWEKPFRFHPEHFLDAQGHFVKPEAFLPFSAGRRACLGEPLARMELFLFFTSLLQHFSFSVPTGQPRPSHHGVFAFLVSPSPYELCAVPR
# [14] = Unbound plasma concentration in human; format: ADME, cell-free
# [15] = test system: Rattus norvegicus; experiment: Elimination half-life in Sprague-Dawley rat at 0.1 to 1 mg/kg, iv; format: ADME, organism-based; settings: in vivo
SMILES,%max [1] [%],EC50 ([2]; read-out: EC50) [nM],EC50 ([2]; read-out: pEC50 (converted)) [nM],also measured
Cc1nnc2sc(C(=O)NCc3ccc(-c4cccnc4)cc3)c(N)c2c1C,63,103,,
Cc1nnc2sc(C(=O)NCc3ccc(-c4cnccn4)cc3)c(N)c2c1C,63,159,,
COc1ncc(-c2ccc(CNC(=O)c3sc4nnc(C)c(C)c4c3N)cc2)cn1,91,84,,
Cc1nnc2sc(C(=O)NCc3ccc(Br)cc3)c(N)c2c1C,82,187,182,
Cc1nnc2sc(C(=O)NCc3ccc(-c4cccnc4[18F])cc3)c(N)c2c1C,,,,Kp [3]: 0.75; Kp uu at 2 h [4]: 1.1; Kp uu at 2 h [5]: 1
Cc1nnc2sc(C(=O)NCc3ccccc3Br)c(N)c2c1C,31,> 10000,,
Cc1nnc2sc(C(=O)NCc3ccc(-c4ccncc4)cc3)c(N)c2c1C,83,36,,efflux ratio [6]: 1.1; fraction unbound [7]: 0.037; Kp [8]: 0.94; IC50 [9]: 9700 nM; fraction unbound [10]: 0.042; IC50 [11]: 340 nM; IC50 [12]: 2300 nM; IC50 [13]: 1300 nM; fraction unbound [14]: 0.013; beta t1/2 [15]: 1.5 h
Cc1nnc2sc(C(=O)NCc3ccc(-c4ccccn4)cc3)c(N)c2c1C,75,232,214,

# More lines, main results first:
%max [1] [%],EC50 ([2]; read-out: EC50) [nM],EC50 ([2]; read-out: pEC50 (converted)) [nM],SMILES,also measured
84,185,170,Cc1nnc2sc(C(=O)NCc3cccc(Br)c3)c(N)c2c1C,
30,> 10000,,Cc1nnc2sc(C(=O)NCc3ccccc3-c3ccccc3)c(N)c2c1C,
49,319,295,Cc1nnc2sc(C(=O)NCc3ccc(-c4ccccc4)cc3)c(N)c2c1C,
